Compound activity from PubChem.
KCNQ1 act – potentiators or activators of human KCNQ1 potassium channel; CHO-K1 KCNQ1, thallium flux FluxOR fluorescence; active compounds read high; AID 2648; B-score at 10 µM; P51787; actives 0.35% (n = 310,000);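 active = fluorescence ratio B-score, a plate-corrected score, at least three library SD, with initial intensity B-score within 5 SD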
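Material: CHO-K1 cells stably expressing KCNQ1. Medium: assay buffer for compound exposure, DMSO matched across wells. Reagent: K+/Tl+ depolarizing stimulus. Compound dosing: single-concentration screen. Times: 37 °C overnight plating, 90-min dark dye load, 20-min compound pretreatment. Technique: FluxOR Tl+ flux fluorescence.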
Kir21 block – inhibitors of mouse Kir2.1 inward-rectifier potassium channel; P35561; HEK293-Kir2.1, FluxOR thallium flux fluorescence; active compounds read low; B-score at 10 µM; actives 0.85% (n = 310,000); AID 1672;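 active = fluorescence ratio B-score at or below minus 3 SD of library scores, with starting-brightness B-score within 2 SD, cut at about -4.2 in these data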;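 also: channel flux triggered by added potassium and thallium sulfate stimulus; B-score of peak minus minimum fluorescence over baseline after thallium stimulus; more negative B-score means stronger Kir2.1 block with less thallium influx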
Target sequence (P35561 whole entry, looked up): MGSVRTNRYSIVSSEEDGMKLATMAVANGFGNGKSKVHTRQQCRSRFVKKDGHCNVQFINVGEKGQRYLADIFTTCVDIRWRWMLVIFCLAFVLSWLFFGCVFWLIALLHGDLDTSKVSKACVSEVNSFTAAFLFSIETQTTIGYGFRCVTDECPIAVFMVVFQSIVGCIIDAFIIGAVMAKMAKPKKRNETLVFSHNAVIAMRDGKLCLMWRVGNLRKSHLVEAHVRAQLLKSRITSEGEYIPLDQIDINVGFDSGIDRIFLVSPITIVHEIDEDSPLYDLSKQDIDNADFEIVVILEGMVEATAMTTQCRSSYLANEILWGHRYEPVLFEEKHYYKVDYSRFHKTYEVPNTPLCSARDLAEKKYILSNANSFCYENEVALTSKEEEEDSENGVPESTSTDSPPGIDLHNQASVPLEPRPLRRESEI
KCNK3 block – human KCNK3 channel inhibition, primary screen. O14649. CHO-KCNK3 thallium flux, FluxOR fluorescence; active compounds read low. B-score at 10 µM. actives 0.84% (n = 340,000);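 active = B-score under library mean minus 4 SD, starting fluorescence ratio at most library mean plus 5 SD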;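 also: more negative B-score means stronger inhibition of thallium flux through KCNK3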
KCNQ1 block – human KCNQ1 channel inhibition. P51787. CHO-K1 KCNQ1, FluxOR thallium flux fluorescence; active compounds read high. B-score at 10 µM. actives 1.3% (n = 310,000). AID 2642;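 active = compounds whose thallium flux B-score, printed positive for inhibition, exceeds three library SD while starting fluorescence stays within three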;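 also: channel opened by potassium depolarization with thallium stimulus after 20 min compound exposure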
KCNK9 inh – inhibitors of human KCNK9 two-pore domain potassium channel; actives 1.2% (n = 310,000); AID 488922; Q9NPC2; B-score at 10 µM; HEK293 KCNK9, FluxOR thallium flux fluorescence; active compounds read low;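 active = ratio B-score over 3 SD below the library mean, with starting fluorescence within 5 SD of its mean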;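 also: negative B-score means less thallium flux so channel inhibition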
hERG protect – compounds protecting human hERG from proarrhythmic drug block | CHO-hERG, FluxOR thallium flux, dofetilide IC70 present | activation (rescue from dofetilide block), less the hit threshold, % at 10 µM | Q12809 | actives 0.51% (n = 310,000);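 active = activation above the mean of controls blocked by dofetilide plus 5 SD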;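 also: thallium influx through hERG after potassium depolarization seen as dye fluorescence rise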
An asterisk follows results filed as active; i = inactive; · = no result given. Compounds with a hit are over-represented: about 3.8% of the library has one in this group of screens.

SMILES	KCNQ1 act	Kir21 block	KCNK3 block	KCNQ1 block	KCNK9 inh	hERG protect
Cc1ccccc1NC(=O)CN1C(=O)S/C(=C\c2ccc(-c3cccc(C(=O)O)c3C)o2)C1=O	i	-1	i	i	i	11*
COc1ccc(-n2c(C)cc(C(=O)CCl)c2C)cc1	8*	-1.3	i	i	i	-19
O=C1C(Cc2ccccc2)Nc2ncnc(N3CCc4ccccc4C3)c2N1Cc1ccc(Br)cc1 (stereo not given)	i	0.97	·	i	-7.7*	-13
CCN(CC)CC(=O)Nc1sc(C)c(C)c1C(=O)c1ccc(C)cc1	i	0.01	i	6*	i	-18
CCn1c(SCc2ccc(C#N)cc2)nnc1-c1cccc(Cl)c1	i	-4.6*	i	i	i	-11
N#CC(c1ccccc1)N(CCCCl)C(=O)c1ccccc1 (stereo not given)	i	-4.6*	i	i	i	-7
COc1ccc(-n2c(C)nn(CCOc3ccccc3)c2=O)cc1	i	-1.2	i	i	i	-5
CN(c1ccccc1)S(=O)(=O)c1ccc(C(=O)Nc2ncccc2O)cc1	i	0.23	i	i	i	-11
Cc1cccc(C)c1OCC1CNC(=O)O1 (stereo not given)	i	-0.44	i	i	i	6.5*
Cc1cc(Cl)ccc1OCC(=O)Nc1ccccc1C(=O)N1CCOCC1	i	-4.5*	i	i	i	-12
O=C(NNc1c(F)c(F)cc(F)c1F)c1cc2ccccc2oc1=O	i	-1.9	i	i	i	9.9*
CSc1nc(C)cc(-c2cc(C(=O)Nc3ccccc3)on2)n1	i	2.5	·	i	i	1
O=C(O)c1ccc(N2CC3CC(C2)c2cccc(=O)n2C3)c(NC(=S)Nc2ccc(Br)cc2)c1 (stereo not given)	i	-0.79	i	6*	i	-18
COCCN(C(=O)CCC(=O)Nc1ccccn1)C(C(=O)NC(C)C)c1ccc(C)cc1 (stereo not given)	i	0.43	i	i	i	-4
COc1cc(OC)cc(C(=O)N2CCCC(Nc3ccc(F)cc3)C2)c1 (stereo not given)	i	0.42	i	i	i	-6
Cc1c(C(=O)Nc2ccc(Cl)cc2)c2ccccn2c1C(=O)c1ccc(F)cc1	i	-3	i	i	i	-7
CCOc1ccc(C(=O)COC(=O)c2c(-c3ccccc3)noc2C)cc1	i	-1.1	i	i	i	-15
Cc1ccc(NC(=O)COc2cccc(Oc3ccccc3)c2)cc1S(=O)(=O)N1CCOCC1	·	·	-8.8*	·	·	·
C/C(=N\NC(=O)C1COc2ccccc2O1)c1ccc(N2CCOCC2)cc1 (stereo not given)	30*	0.04	i	i	i	5.6*
COc1ccc2[nH]c3c(N4CCN(Cc5ccc6c(c5)OCO6)CC4)ncnc3c2c1	i	-1.1	i	i	i	-24
COc1ccc(Cl)cc1S(=O)(=O)N1CCN=C1Cc1ccccc1	i	-5.1*	i	i	i	-10
Cc1c(C)n(C)c2ccc(C(=O)NCCCN3CCN(c4ccc(F)cc4)CC3)cc12	i	-4.2*	i	i	i	-16
Cc1ccc(Nc2nc(N)c3ccccc3n2)cc1Cl	i	-13*	i	i	i	-21
Cc1noc(C)c1CN(C(=S)NC(C)C)c1ccccc1	i	-6.5*	i	i	i	-11
Cc1oc(-c2ccc(Cl)cc2)cc1C(=O)/C(C#N)=C/Nc1ccccc1	i	0.08	i	i	i	-3
SMILES	KCNQ1 act	Kir21 block	KCNK3 block	KCNQ1 block	KCNK9 inh	hERG protect
CCN(c1cccc(C)c1)S(=O)(=O)c1cc2c3c(c1)CCC(=O)N3CCC2	i	-5.8*	i	i	i	-12
Cc1ccc(C(C)C)c(OCC(=O)NCC(c2cccs2)N2CCOCC2)c1 (stereo not given)	i	-6.2*	i	i	i	-15
Cc1ccc(C(C)NC(=O)c2cccs2)cc1 (stereo not given)	i	-0.22	i	i	i	-6
Cc1cc(C(=O)NC2CCCc3c2cnn3-c2ccc(C(C)(C)C)cc2)nn1C (stereo not given)	i	-0.84	i	8*	i	-23
COc1ccc(OC)c(S(=O)(=O)NCc2csc(-c3ccccc3)n2)c1	i	-4.2*	i	i	i	-6
c1cncc(-c2nnc(-c3ccco3)o2)c1	i	0.33	i	i	i	6.3*
C/C(CC(=O)NC(C)(C)C)=N\NC(N)=S	i	-1.3	i	i	i	-9
CCn1c2ccccc2c2cc(NC(=O)COc3ccccc3)ccc21	i	0.13	i	i	i	5.4*
CC1CC(C)CN(C(=O)c2ccc(C#N)cc2)C1 (stereo not given)	i	-2	i	i	i	-6
COc1ccc(C(=O)NNC(=S)NC(=O)c2cc(-c3ccccc3)nc3ccccc23)cc1	9*	0.37	i	i	i	-9
Fc1cccc2sc(Nc3nc4ccccc4s3)nc12	i	-0.1	i	i	i	13*
COc1cc(OC)cc(-c2c(C#Cc3ccsc3)c3cc(-c4cccc5[nH]cc(C=O)c45)ccc3n2C)c1	·	·	i	·	·	·
N#C/C(=C\c1ccc([N+](=O)[O-])o1)c1nc2ccccc2[nH]1	i	-2	·	6*	i	-12
CCCn1c(NCc2cccc(OC)c2OC)nc2ccccc21	i	-0.57	i	i	i	-5
OCCn1c(SCCOc2ccccc2)nc2ccccc21	i	-0.61	i	i	i	-8
O=C1CCCCC1Nc1ccc2ccccc2c1 (stereo not given)	·	·	i	·	·	·
Cc1cccc(/C=C2/Sc3ccc(C(=O)NCCN4CCCC4)cc3NC2=O)c1	i	-2.8	i	6*	i	-32
COc1ccc(C(=O)C/C(=C\C(=O)c2ccc(C)cc2)c2ccccc2)cc1	i	-1.5	i	6*	i	-13
CN(Cc1ccccc1)C(=O)COC(=O)c1ccccc1NS(=O)(=O)c1cccc(N)c1	i	-0.96	i	i	i	-7
COC(=O)C12CC3CC(C1)CC(n1cnc(Cl)n1)(C3)C2	i	0.53	i	i	i	-6
N#CC(OC(=O)c1ccccc1)c1ccccc1 (stereo not given)	·	·	i	·	·	·
